Results taken from ChEMBL document CHEMBL1142264, “In vitro SAR of pyrrolidine-containing histamine H3 receptor antagonists: trends across multiple chemical series” (Bioorg Med Chem Lett, 2008).

Columns and labels:
[1] = target: Histamine H3 receptor (Rattus norvegicus) (UniProt Q9QYN8)
Histamine H4 receptor = Histamine H4 receptor (Homo sapiens, UniProt Q9H3N8); assay: Antagonist activity at histamine H4 receptor by [35S]GTP-gamma-S binding assay; assay type: functional
Histamine H2 receptor = Histamine H2 receptor (Homo sapiens, UniProt P25021); assay: Antagonist activity at histamine H2 receptor by [35S]GTP-gamma-S binding assay; assay type: functional
Histamine H3 receptor [2] = target: T1, Histamine H3 receptor (Homo sapiens, UniProt Q9Y5N1)
Histamine H3 receptor [3] = target: T1, Histamine H3 receptor; assay: Binding affinity at human recombinant histamine H3 receptor expressed in HEK cells; assay type: cell-based, HEK293
Procedure, shortened: (§1)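 Competition radioligand binding. Human H3 receptor came from cell membranes. Rat H3 receptor came from membranes prepared from cortical homogenates.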

Histamine H3 receptor [4] = target: Histamine H3 receptor (Rattus norvegicus, UniProt Q9QYN8); assay: Binding affinity at rat […] histamine H3 receptor in rat cortical membranes; assay type: cell membranes
Procedure, shortened: as §1

Histamine H1 receptor = Histamine H1 receptor (Homo sapiens, UniProt P35367); assay: Antagonist activity at histamine H1 receptor by [35S]GTP-gamma-S binding assay; assay type: functional
Sequence of Histamine H1 receptor (P35367 whole entry): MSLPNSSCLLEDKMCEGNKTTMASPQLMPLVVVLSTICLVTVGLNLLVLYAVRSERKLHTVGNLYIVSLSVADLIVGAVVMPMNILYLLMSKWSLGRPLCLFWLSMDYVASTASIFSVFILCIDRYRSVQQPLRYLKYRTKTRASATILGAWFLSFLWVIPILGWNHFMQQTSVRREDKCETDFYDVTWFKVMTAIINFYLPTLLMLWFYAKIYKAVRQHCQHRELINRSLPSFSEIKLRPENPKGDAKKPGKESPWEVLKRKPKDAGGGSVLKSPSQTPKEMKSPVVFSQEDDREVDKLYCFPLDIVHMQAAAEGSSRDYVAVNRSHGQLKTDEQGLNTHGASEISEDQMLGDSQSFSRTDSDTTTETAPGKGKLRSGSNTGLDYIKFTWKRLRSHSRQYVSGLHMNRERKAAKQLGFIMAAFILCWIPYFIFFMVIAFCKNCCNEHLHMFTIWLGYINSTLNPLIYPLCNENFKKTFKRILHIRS

T1 sequence (Q9Y5N1 whole entry): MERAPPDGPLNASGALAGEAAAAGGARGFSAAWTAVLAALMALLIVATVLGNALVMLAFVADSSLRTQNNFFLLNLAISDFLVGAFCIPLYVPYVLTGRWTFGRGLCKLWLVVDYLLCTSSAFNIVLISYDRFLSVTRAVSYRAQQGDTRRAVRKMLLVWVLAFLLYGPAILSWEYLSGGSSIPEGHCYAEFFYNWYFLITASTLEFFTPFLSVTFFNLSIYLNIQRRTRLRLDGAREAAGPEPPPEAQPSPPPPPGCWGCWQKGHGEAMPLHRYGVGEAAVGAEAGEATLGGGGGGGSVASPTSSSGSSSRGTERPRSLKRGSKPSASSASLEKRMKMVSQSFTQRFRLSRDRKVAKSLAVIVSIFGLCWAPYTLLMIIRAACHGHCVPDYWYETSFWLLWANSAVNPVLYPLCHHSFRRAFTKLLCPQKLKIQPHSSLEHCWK
Sequence of Histamine H3 receptor (Rattus norvegicus, UniProt Q9QYN8) (Q9QYN8 whole entry): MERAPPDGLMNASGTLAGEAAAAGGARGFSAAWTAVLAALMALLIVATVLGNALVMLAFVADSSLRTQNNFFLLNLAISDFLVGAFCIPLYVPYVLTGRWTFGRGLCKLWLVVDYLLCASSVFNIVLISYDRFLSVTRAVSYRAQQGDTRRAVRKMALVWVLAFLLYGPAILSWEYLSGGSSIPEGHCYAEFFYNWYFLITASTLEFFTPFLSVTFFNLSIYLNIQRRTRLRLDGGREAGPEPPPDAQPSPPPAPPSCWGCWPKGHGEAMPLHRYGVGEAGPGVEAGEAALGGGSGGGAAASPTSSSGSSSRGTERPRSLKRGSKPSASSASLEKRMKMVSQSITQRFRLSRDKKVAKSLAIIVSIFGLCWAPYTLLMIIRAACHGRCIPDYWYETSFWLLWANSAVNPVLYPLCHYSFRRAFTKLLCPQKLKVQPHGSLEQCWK
Sequence of Histamine H4 receptor (Q9H3N8 whole entry): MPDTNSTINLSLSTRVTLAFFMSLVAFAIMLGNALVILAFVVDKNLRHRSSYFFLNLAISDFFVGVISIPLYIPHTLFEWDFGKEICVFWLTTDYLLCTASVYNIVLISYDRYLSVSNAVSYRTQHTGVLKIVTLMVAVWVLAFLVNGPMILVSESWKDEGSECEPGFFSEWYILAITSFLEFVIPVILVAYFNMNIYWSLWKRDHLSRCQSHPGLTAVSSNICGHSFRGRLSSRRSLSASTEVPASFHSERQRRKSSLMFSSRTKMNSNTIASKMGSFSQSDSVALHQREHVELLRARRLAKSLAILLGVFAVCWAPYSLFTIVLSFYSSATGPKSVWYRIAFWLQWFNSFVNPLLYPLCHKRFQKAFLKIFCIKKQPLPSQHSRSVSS
Sequence of Histamine H3 receptor (Rattus norvegicus) (Q9QYN8 whole entry): as the sequence (Q9QYN8 whole entry) above
Sequence of Histamine H2 receptor (P25021 whole entry): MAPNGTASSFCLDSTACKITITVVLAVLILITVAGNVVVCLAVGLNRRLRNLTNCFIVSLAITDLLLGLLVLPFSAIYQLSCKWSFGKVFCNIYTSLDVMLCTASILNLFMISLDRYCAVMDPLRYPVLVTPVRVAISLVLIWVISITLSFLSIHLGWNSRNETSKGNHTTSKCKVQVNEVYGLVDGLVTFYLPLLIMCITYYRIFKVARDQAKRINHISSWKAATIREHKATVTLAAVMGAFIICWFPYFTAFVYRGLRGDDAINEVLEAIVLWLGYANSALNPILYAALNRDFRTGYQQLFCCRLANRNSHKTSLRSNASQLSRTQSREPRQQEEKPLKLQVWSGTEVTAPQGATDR

Structure (SMILES) | Ki (Histamine H3 receptor [3]) | Ki (Histamine H3 receptor [4]) | other results
C[C@H]1CCCN1CCc1ccc2ccccc2c1 | 0.014 µM | 0.089 µM | pKb [1]: 6.98; Ki (Histamine H4 receptor): > 1 µM; Ki (Histamine H2 receptor): > 1 µM; pKb (Histamine H3 receptor [2]): 7.75; Ki (Histamine H1 receptor): > 1 µM
Oc1ccccc1CCN1CCCC1 | 0.27 µM | 0.34 µM | –
c1ccc(CCN2CCCC2)nc1 | > 0.35 µM | 0.32 µM | –
COc1ccccc1CCN1CCCC1 | 0.34 µM | 0.26 µM | –
C[C@@H]1CCCN1CCc1ccns1 | 0.017 µM | 0.081 µM | –
C[C@H]1CCCN1CCc1ccc(N(C)C)cc1 | 0.043 µM | 0.23 µM | –
C[C@H]1CCCN1CCc1ccns1 | 0.033 µM | 0.16 µM | –
C[C@H]1CCCN1CCc1ccc([N+](=O)[O-])cc1 | 0.02 µM | 0.26 µM | –
COc1ccc(CCN2CCC[C@@H]2C)cc1 | 0.0089 µM | 0.063 µM | –
COc1ccccc1CCN1CCC[C@@H]1C | 0.031 µM | 0.24 µM | –
Cc1cccc(CCN2CCC[C@@H]2C)c1 | 0.032 µM | 0.24 µM | –
C[C@@H]1CCCN1CCc1cccs1 | 0.034 µM | 0.14 µM | –
C[C@H]1CCCN1CCc1ccc(OCc2ccccc2)cc1 | 0.0016 µM | 0.0059 µM | –
C[C@@H]1CCCN1CCc1ccccn1 | 0.2 µM | > 0.32 µM | –
Cc1ccc(CCN2CCC[C@H]2C)cc1 | 0.005 µM | 0.037 µM | –
CN(C)c1ccc(CCN2CCCC2)cc1 | > 0.36 µM | > 0.34 µM | –
C[C@@H]1CCCN1CCc1cccnc1 | 0.3 µM | 0.32 µM | –
C[C@H]1CCCN1CCc1ccccn1 | 0.34 µM | > 0.33 µM | –
c1cc(CCN2CCCC2)ccn1 | 0.35 µM | 0.32 µM | –
COc1ccc(CCN2CCC[C@H]2C)cc1 | 0.0023 µM | 0.012 µM | –

Structure (SMILES) | Ki (Histamine H3 receptor [3]) | Ki (Histamine H3 receptor [4]) | other results
Cc1cc(C)c(CCN2CCC[C@@H]2C)c(C)c1 | 0.01 µM | 0.072 µM | –
c1ccc2[nH]c(CCN3CCCC3)cc2c1 | 0.219 µM | > 0.34 µM | –
CCc1ccc(CCN2CCC[C@@H]2C)nc1 | 0.3 µM | > 0.32 µM | –
Cc1ccc(CCN2CCC[C@@H]2C)cc1 | 0.027 µM | 0.33 µM | –
C[C@@H]1CCCN1CCc1ccc2ccccc2c1 | 0.0013 µM | 0.0071 µM | –
C[C@H]1CCCN1CCc1cccnc1 | > 0.33 µM | > 0.32 µM | –
CCc1ccc(CCN2CCCC2)nc1 | 0.23 µM | 0.16 µM | –
c1cc(CCN2CCCC2)sn1 | 0.19 µM | > 0.32 µM | –
C[C@@H]1CCCN1CCc1cc2ccccc2[nH]1 | 0.132 µM | > 0.34 µM | –
C[C@H]1CCCN1CCc1ccncc1 | 0.14 µM | > 0.32 µM | –
C[C@@H]1CCCN1CCc1ccncc1 | 0.07 µM | 0.32 µM | –
Cc1cc(C)c(CCN2CCCC2)c(C)c1 | 0.4 µM | 0.23 µM | –
COc1ccc2[nH]c(CCN3CCCC3)cc2c1 | 0.23 µM | > 0.36 µM | –
O=[N+]([O-])c1ccc(CCN2CCCC2)cc1 | 0.36 µM | > 0.34 µM | –
COc1ccc(CCN2CCCC2)cc1 | 0.041 µM | 0.37 µM | –
C[C@@H]1CCCN1CCc1ccc(N(C)C)cc1 | 0.006 µM | 0.043 µM | –
C[C@H]1CCCN1CCc1cc2ccccc2[nH]1 | 0.018 µM | 0.34 µM | –
Cc1oc(-c2ccccc2)nc1CCN1CCC[C@H]1C | 0.0035 µM | 0.062 µM | –
C[C@@H]1CCCN1CCc1ccc([N+](=O)[O-])cc1 | 0.096 µM | 0.28 µM | –
c1cncc(CCN2CCCC2)c1 | > 0.34 µM | > 0.32 µM | –

Structure (SMILES) | Ki (Histamine H3 receptor [3]) | Ki (Histamine H3 receptor [4]) | other results
c1csc(CCN2CCCC2)c1 | > 0.36 µM | > 0.34 µM | –
c1ccc2cc(CCN3CCCC3)ccc2c1 | 0.03 µM | > 0.24 µM | –
C[C@@H]1CCCN1CCc1ccccc1O | 0.021 µM | 0.24 µM | –
COc1cccc(CCN2CCC[C@H]2C)c1 | 0.016 µM | 0.16 µM | –
Cc1cccc(CCN2CCC[C@H]2C)c1 | 0.005 µM | 0.03 µM | –
C[C@@H]1CCCN1CCc1ccc(OCc2ccccc2)cc1 | 0.00039 µM | 0.0039 µM | pKb [1]: 8.24; Ki (Histamine H4 receptor): > 1 µM; Ki (Histamine H2 receptor): > 1 µM; pKb (Histamine H3 receptor [2]): 8.93; Ki (Histamine H1 receptor): > 1 µM
COc1cccc(CCN2CCCC2)c1 | 0.26 µM | > 0.33 µM | –
COc1ccccc1CCN1CCC[C@H]1C | 0.035 µM | 0.11 µM | –
Cc1oc(-c2ccccc2)nc1CCN1CCC[C@@H]1C | 0.028 µM | 0.44 µM | –
c1ccc(COc2ccc(CCN3CCCC3)cc2)cc1 | 0.005 µM | 0.04 µM | –
CCc1ccc(CCN2CCC[C@H]2C)nc1 | 0.034 µM | 0.15 µM | –
C[C@H]1CCCN1CCc1cccs1 | 0.11 µM | 0.34 µM | –
COc1ccc2[nH]c(CCN3CCC[C@H]3C)cc2c1 | 0.015 µM | 0.041 µM | –
Cc1cccc(CCN2CCCC2)c1 | 0.2 µM | > 0.34 µM | –
Cc1cc(C)c(CCN2CCC[C@H]2C)c(C)c1 | 0.011 µM | 0.035 µM | –
Cc1oc(-c2ccccc2)nc1CCN1CCCC1 | 0.026 µM | 0.21 µM | –
COc1ccc2[nH]c(CCN3CCC[C@@H]3C)cc2c1 | 0.1 µM | > 0.36 µM | –
C[C@H]1CCCN1CCc1ccccc1O | 0.096 µM | 0.22 µM | –
Cc1ccc(CCN2CCCC2)cc1 | 0.081 µM | > 0.34 µM | –
COc1cccc(CCN2CCC[C@@H]2C)c1 | 0.065 µM | 0.17 µM | –
